pIC50: −log10 of the molar value.
What was measured:
[1] = Metabolic stability in ICR mouse liver microsomes at 1 uM measured at 30 min in absence of NADPH; format: ADME, Microsome; conditions: read-out: Stability
Procedure, shortened: (§1)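 Test compound at 1 μM incubated with female ICR mouse liver microsomes (0.5 mg protein/mL) for 30 min at 37 °C, with or without NADPH. Result reported as % parent remaining at 30 min.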

[2] = Metabolic stability in ICR mouse liver microsomes at 1 uM measured at 30 min in presence of NADPH; format: ADME, Microsome; conditions: read-out: Stability; procedure, shortened: as §1
[3] = Passive permeability of the compound by PAMPA; format: ADME; conditions: read-out: permeability
Procedure, shortened: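 PAMPA passive diffusion with compound at a final concentration of 200 μM. Effective permeability Pe (nm/s) and membrane retention R (%) reported. Ranitidine and metoprolol served as controls.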

[4] = Lipophilicity, log D of the compound; format: physicochemical; conditions: octanol/water
NUGC-3 = assay: Cytotoxicity against human NUGC3 cells assessed as growth inhibition by SRB assay; format: functional
HCT-15 = assay: Cytotoxicity against human HCT15 cells assessed as growth inhibition by SRB assay; format: functional
NCI-H23 = assay: Cytotoxicity against human NCI-H23 cells assessed as growth inhibition by SRB assay; format: functional
MDA-MB-231 = assay: Cytotoxicity against human MDA-MB-231 cells assessed as growth inhibition by SRB assay; format: functional
ACHN = assay: Cytotoxicity against human ACHN cells assessed as growth inhibition by SRB assay; format: functional
PC-3 = assay: Cytotoxicity against human PC3 cells assessed as growth inhibition by SRB assay; format: functional, cell-based
[5] = Inhibition of HDAC by fluorescence assay
[6] = Oral bioavailability in Balb/c mouse at 30 mg/kg; format: ADME, organism-based; conditions: in vivo
Procedure, shortened: (§2)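 Balb/c mice dosed iv at 10 mg/kg or orally (20 or 30 mg/kg). Plasma concentration–time profiles averaged over three animals per time point. Parameters come from noncompartmental analysis. Oral AUC runs 0–5 h and iv AUC runs 0 to infinity.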

[7] = Half life in Balb/c mouse at 30 mg/kg, po; format: ADME, organism-based; parameters: dose 30 mg/kg, route oral; conditions: in vivo; procedure, shortened: as §2
[8] = Half life in Balb/c mouse at 10 mg/kg, iv; format: ADME, organism-based; parameters: dose 10 mg/kg, route intravenous; conditions: in vivo; procedure, shortened: as §2
[9] = Volume of distribution at steady state in Balb/c mouse at 10 mg/kg, iv; format: ADME, organism-based; parameters: dose 10 mg/kg, route intravenous; conditions: in vivo, read-out: Vdss; procedure, shortened: as §2
[10] = Clearance in Balb/c mouse at 10 mg/kg, iv; format: ADME, organism-based; parameters: dose 10 mg/kg, route intravenous; conditions: in vivo; procedure, shortened: as §2
[11] = AUC (0 to 5 hrs) in Balb/c mouse at 30 mg/kg, po; format: ADME, organism-based; parameters: dose 30 mg/kg, route oral; conditions: plasma; procedure, shortened: as §2
[12] = Cmax in Balb/c mouse at 30 mg/kg, po; format: ADME, organism-based; parameters: dose 30 mg/kg, route oral; conditions: in vivo; procedure, shortened: as §2
[13] = Tmax in Balb/c mouse at 30 mg/kg, po; format: ADME, organism-based; parameters: dose 30 mg/kg, route oral; conditions: in vivo; procedure, shortened: as §2
[14] = AUC (0 to infinity) in Balb/c mouse at 10 mg/kg, iv; format: ADME, organism-based; parameters: time infinity, dose 10 mg/kg, route intravenous; conditions: plasma; procedure, shortened: as §2
[15] = Oral bioavailability in Balb/c mouse at 20 mg/kg; format: ADME, organism-based; conditions: in vivo; procedure, shortened: as §2
[16] = Half life in Balb/c mouse at 20 mg/kg, po; format: ADME, organism-based; parameters: dose 20 mg/kg, route oral; conditions: in vivo; procedure, shortened: as §2
[17] = AUC (0 to 5 hrs) in Balb/c mouse at 20 mg/kg, po; format: ADME, organism-based; parameters: dose 20 mg/kg, route oral; conditions: plasma; procedure, shortened: as §2
[18] = Cmax in Balb/c mouse at 20 mg/kg, po; format: ADME, organism-based; parameters: dose 20 mg/kg, route oral; conditions: in vivo; procedure, shortened: as §2
[19] = Tmax in Balb/c mouse at 20 mg/kg, po; format: ADME, organism-based; parameters: dose 20 mg/kg, route oral; conditions: in vivo; procedure, shortened: as §2
[20] = Apparent permeability across apical to basolateral side in human Caco2 cells at 100 uM; format: ADME, cell-based; conditions: Caco-2

Compound | remaining at 0.5 h, 1 µM [1] [%] | remaining at 0.5 h, 1 µM [2] [%] | Papp [3] [×10⁻⁶ cm/s] | logD [4] | GI50 (NUGC-3) [µM] | GI50 (HCT-15) [µM] | GI50 (NCI-H23) [µM] | GI50 (MDA-MB-231) [µM] | GI50 (ACHN) [µM] | GI50 (PC-3) [µM] | pIC50 [5] | other results
CC(C)(C)c1ccc(CCN2CC=C(CCC(=O)NO)C2=O)cc1 | 51 | 38.1 | 6.53 | 2.25 |  |  |  |  |  |  |  | 
O=C(CCC1=CCN(CCc2cccc([N+](=O)[O-])c2)C1=O)NO |  |  |  | 0.633 | 6.57 | > 10 | 4.39 | 3.18 | 5.7 | 8.69 | 5.97 | 
O=C(CCC1=CCN(Cc2ccc(Br)cc2)C1=O)NO | 100 | 84 | 1.02 | 1.26 |  |  |  |  |  |  |  | bioavailability [6]: 44.6%; half-life [7]: 186 min; half-life [8]: 168 min; Vd [9]: 4.1 L/kg; clearance [10]: 71.7 mL/min/kg; AUC(0-t) at 4 h [11]: 3110 ng·h/mL; Cmax [12]: 2710 ng/mL; Tmax [13]: 9 min; AUC(0-inf) [14]: 2330 ng·h/mL
O=C(CCC1=CCN(CCc2ccc([N+](=O)[O-])cc2)C1=O)NO |  |  |  | 0.594 | > 10 | > 10 | 7.8 | 4.97 | 8.96 | > 10 | 5.83 | 
O=C(CCC1=CCN(CCCCc2ccc(Cl)cc2)C1=O)NO | 34.6 | 24.9 | 0.494 | 2.17 |  |  |  |  |  |  |  | 
O=C(CCC1=CCN(Cc2cc(C(F)(F)F)cc(C(F)(F)F)c2)C1=O)NO | 40.5 | 35.7 | 2.83 | 2.4 |  |  |  |  |  |  |  | 
N#Cc1cccc(CN2CC=C(CCC(=O)NO)C2=O)c1 |  |  |  | 0.236 | 4.12 | > 10 | 4.08 | 3.6 | 7.75 | 7.92 | 6.80 | 
N#Cc1ccc(CN2CC=C(CCC(=O)NO)C2=O)cc1 |  |  |  | 0.197 | > 10 | > 10 | 2.32 | 5.38 | > 10 | > 10 | 6.82 | 
CC(C)(C)c1ccc(CN2CC=C(CCC(=O)NO)C2=O)cc1 | 79 | 58.2 | 2.19 | 2.1 | 0.72 | 0.57 | 0.42 | 0.69 | 0.86 | 1.83 | 7.00 | bioavailability [15]: 10.7%; half-life [16]: 816 min; AUC(0-t) at 4 h [17]: 739 ng·h/mL; Cmax [18]: 462 ng/mL; Tmax [19]: 15 min; half-life [8]: 468 min; Vd [9]: 1.6 L/kg; clearance [10]: 48.3 mL/min/kg; AUC(0-inf) [14]: 3440 ng·h/mL
O=C(CCC1=CCN(Cc2ccc(F)cc2)C1=O)NO | 91.4 | 87.7 | 1.93 | 0.571 | 6.06 | 4.07 | 4.67 | 1.94 | 5.99 | 5.31 | 7.22 | bioavailability [6]: 30.6%; half-life [7]: 66 min; half-life [8]: 156 min; Vd [9]: 1.8 L/kg; clearance [10]: 130 mL/min/kg; AUC(0-t) at 4 h [11]: 1180 ng·h/mL; Cmax [12]: 2300 ng/mL; Tmax [13]: 15 min; Papp A→B at 100 µM [20]: 7.8 ×10⁻⁶ cm/s; AUC(0-inf) [14]: 1280 ng·h/mL
CC(C)(C)c1ccc(CCCN2CC=C(CCC(=O)NO)C2=O)cc1 | 57.6 | 35.3 | 1.5 | 2.7 |  |  |  |  |  |  |  | 
